Holding throughout (type): functional
Test [1] is filed under the species Mus musculus. As to the kind of experiment: Effect on recovery time for coma induced in mice by cerebral concussion (control group). An outline of the steps:
(§1)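 Groups of 10 mice received compound orally 1 h before head concussion, at 100 mg/kg unless another dose is noted. Vehicle was 0.5% gum arabic in saline, and controls received vehicle alone. The read-out was time to reappearance of the righting reflex (mean ± SE s), expressed as % of control. Two-tailed t-test was used.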

Test [2] concerns Mus musculus. As to the kind of experiment: Effect on Immobility Time in the Forced-Swimming Test in Mice at the dose of 1 mg/kg po. An outline of the steps: (§2)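 Mice, 8 per group. Dosing was oral, either as a single dose 1 h before testing on day 2 or repeated once daily for 4 days. Each mouse swam 6 min in a cylinder with 6 cm of water at 22-23 °C, and immobility was scored over the last 4 min. Results are mean ± SE seconds and % of control, analysed by one-way ANOVA with Dunnett's test.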

Test [3] relates to Mus musculus. As to the kind of experiment: Effect on Immobility Time in the Forced-Swimming Test in Mice at the dose of 0 mg/kg po. An outline of the steps: as §2
In test [4] the test system is Mus musculus. As to the kind of experiment: Effect on Immobility Time in the Forced-Swimming Test in Mice at the dose of 10 mg/kg po. An outline of the steps:
as §2

For test [5], the species on record is Mus musculus. Nature of the test: Effect on the sleeping time of mice before halothane load (control group). An outline of the steps: (§3)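 Groups of 10 mice received compound orally 1 h before testing, at 100 mg/kg unless another dose is noted. Vehicle was 0.5% gum arabic in 0.9% saline, and controls received vehicle alone. Mice were exposed to 4% halothane in air at 2 L/min. Sleeping time ran from loss to recovery of righting reflex (mean ± SE s), expressed as % of control. Two-tailed t-test was used.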

The test system of test [6] is Mus musculus. Nature of the test: Effect on the sleeping time of mice anesthetized with halothane (treated group) (30 mg/kg). An outline of the steps:
as §3

Test [7] is filed under the species Mus musculus. As to the kind of experiment: Effect on recovery time for coma induced in mice by cerebral concussion (treated group). An outline of the steps: as §1
The subject of test [8] is Mus musculus. Nature of the test: Effect on the time required for recovery from coma induced in mice by cerebral concussion at the dose of 10 mg/kg po. An outline of the steps:
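In the concussion-coma test in mice (n = 10), compound was given orally 1 h before concussion, and antagonists were pre-dosed 15 min to 1 h before the test compound. The read-out was time to recovery of the righting reflex as % of control. Statistics were two-tailed t-test versus control and one-way ANOVA with Dunnett's test versus the treated group.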

Test [9] relates to Mus musculus. As to the kind of experiment: Effect on Immobility Time in the Forced-Swimming Test in Mice at the dose of 30 mg/kg po for repeated administration. An outline of the steps: as §2
Test [10] concerns Mus musculus. Nature of the test: Effect on Immobility Time in the Forced-Swimming Test in Mice at the dose of 10 mg/kg po for repeated administration. An outline of the steps: as §2
Test [11] concerns Mus musculus. Nature of the test: Effect on Immobility Time in the Forced-Swimming Test in Mice at the dose of 0 mg/kg po for repeated administration. An outline of the steps:
as §2

Test [12] concerns Mus musculus. Nature of the test: Effect on Immobility Time in the Forced-Swimming Test in Mice at the dose of 0 mg/kg po for single administration. An outline of the steps: as §2
In test [13] the test system is Mus musculus. As to the kind of experiment: Effect on Immobility Time in the Forced-Swimming Test in Mice at the dose of 10 mg/kg po for single administration. An outline of the steps: as §2
Test [14] relates to Mus musculus. As to the kind of experiment: Effect on Immobility Time in the Forced-Swimming Test in Mice at the dose of 30 mg/kg po for single administration. An outline of the steps:
as §2

“And” between values parts separate entries of the source, which are not always exact repeats. Identical values can stand only once.

As for `COc1cccc2c1CCC(=O)N2CCCN1CCN(c2cccc(Cl)c2)CC1.CS(=O)(=O)O.O`, the RRT is recorded as 165 s in the test listed under Mus musculus [1] and under 49 s in the test listed under Mus musculus [7]. Moreover, the values for the Time in the test with Mus musculus [2], in the test on Mus musculus [3] and in the test with Mus musculus [4] were under 140 s, 199 s and under 138 s, respectively. Moreover, the Sleeping time in the test listed under Mus musculus [5] was 613 s; with Mus musculus [6], under 414 s.
Consider `Cc1ccccc1NC(=N)Nc1ccccc1C`, for which the RRT in the test on Mus musculus [8] is <81 s and <210 s; in the test filed under Mus musculus [1] it was 153 s; in the test listed under Mus musculus [7] it was under 101 s.
On to `CN(C)CCCN1c2ccccc2CCc2ccccc21` [IMIPRAMINE], for which the RRT in the test listed under Mus musculus [1] is recorded as 177 s; in the test listed under Mus musculus [7] it was 290 s. The Time in the test on Mus musculus [9] is on record as under 109 s; with Mus musculus [10] it was 122 s; in the test with Mus musculus [11], 178 s; in the test on Mus musculus [12], 198 s; in the test on Mus musculus [13] it was 158 s; in the test with Mus musculus [14] it was 160 s.

These data come from ChEMBL document CHEMBL1133659, “3,4-dihydro-2(1H)-quinolinone as a novel antidepressant drug: synthesis and pharmacology of 1-[3-[4-(3-chlorophenyl)-1-piperazinyl]propyl]-3,4- dihydro-5-methoxy-2(1H)-quinolinone and its derivatives” (J Med Chem, 2000).
